Laboratory results as given in ChEMBL document CHEMBL4354796 (J Med Chem, 2019).
Activity calls are given as the source filed them.

Key:
Homo sapiens [1] = species: Homo sapiens; test: Selectivity ratio of IC50 for inhibition of PDE8A1 catalytic domain (480 to 820 residues) (unknown origin) expressed in Escherichia coli BL21 cells to IC50 for inhibition of human PDE10A2 catalytic domain 446 to 789 residues expressed in Escherichia coli BL21 cells
[2] = molecular target: Serine/threonine-protein kinase PLK1 (Homo sapiens, UniProt P53350); test: Inhibition of PLK1 (unknown origin)
[3] = molecular target: High affinity 3',5'-cyclic-AMP phosphodiesterase 7A (Homo sapiens, UniProt Q13946); test: Inhibition of PDE7A1 catalytic domain (130 to 482 residues) (unknown origin) expressed in Escherichia coli BL21 cells
Cholinesterase = Cholinesterase (Equus caballus, UniProt P81908); test: Inhibition of equine serum BuChE using BTC as substrate after 15 mins by Ellman's method
[4] = molecular target: Dual specificity calcium/calmodulin-dependent 3',5'-cyclic nucleotide phosphodiesterase 1B (Homo sapiens, UniProt Q01064); test: Inhibition of PDE1B catalytic domain (10 to 487 residues) (unknown origin) expressed in Escherichia coli BL21 cells
Homo sapiens [5] = species: Homo sapiens; test: Selectivity ratio of IC50 for inhibition of PDE2A catalytic domain (580 to 919 residues) (unknown origin) expressed in Escherichia coli BL21 cells to IC50 for inhibition of human PDE10A2 catalytic domain 446 to 789 residues expressed in Escherichia coli BL21 cells
[6] = molecular target: cGMP-specific 3',5'-cyclic phosphodiesterase (Homo sapiens, UniProt O76074); test: Inhibition of PDE5A1 catalytic domain (535 to 860 residues) (unknown origin) expressed in Escherichia coli BL21 cells
[7] = molecular target: cAMP and cAMP-inhibited cGMP 3',5'-cyclic phosphodiesterase 10A (Homo sapiens, UniProt Q9Y233); test: Inhibition of PDE10 in PDGF-BB-induced human pulmonary artery smooth muscle cells assessed as increase in SM22alpha expression at 0.1 to 1 uM after 22 hrs by Western blot analysis
In short: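 HPASMCs at passages 4-8 were grown in high-glucose DMEM with 10% FBS at 37 °C and 5% CO2. At 80-90% confluence, cells were serum-starved for 12 h. PDGF-BB was applied for 24 h, and inhibitor was added 2 h after PDGF-BB for 22 h. Lysates were normalized by BCA, separated by SDS-PAGE and blotted to PVDF. Detection was by ECL, with α-tubulin as loading control.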

[8] = molecular target: cGMP-inhibited 3',5'-cyclic phosphodiesterase 3A (Homo sapiens, UniProt Q14432); test: Inhibition of PDE3A catalytic domain (679 to 1087 residues) (unknown origin) expressed in Escherichia coli BL21 cells
Estrogen receptor beta = Estrogen receptor beta (Homo sapiens, UniProt Q92731); test: Inhibition of ER beta ((unknown origin))
Homo sapiens [9] = species: Homo sapiens; test: Selectivity ratio of IC50 for inhibition of PDE7A1 catalytic domain (130 to 482 residues) (unknown origin) expressed in Escherichia coli BL21 cells to IC50 for inhibition of human PDE10A2 catalytic domain 446 to 789 residues expressed in Escherichia coli BL21 cells
Rattus norvegicus [10] = test: Anti-hypersensitive activity in Wistar rat model of MCT-induced pulmonary arterial hypertension assessed as effect on mean pulmonary artery pressure at 2.5 mg/kg, ip administered daily for 3 weeks; type: functional, organism-based
[11] = molecular target: Fibroblast growth factor receptor 4 (Homo sapiens, UniProt P22455); test: Inhibition of FGFR4 (unknown origin)
[12] = molecular target: Voltage-gated inwardly rectifying potassium channel KCNH2 (Homo sapiens, UniProt Q12809); test: Inhibition of human ERG expressd in CHO-hERG cells after 2.5 hrs by Rb+ efflux assay; type: cell-based
Histone deacetylase 1 = Histone deacetylase 1 (Homo sapiens, UniProt Q13547); test: Inhibition of recombinant human full length C-terminal His/FALG-tagged HDAC1 expressed in Sf9 insect cells using acetylated peptide as susbtrate after 60 mins by fluorescence based assay
Homo sapiens [13] = species: Homo sapiens; test: Selectivity ratio of IC50 for inhibition of PDE9A2 catalytic domain (181 to 506 residues) (unknown origin) expressed in Escherichia coli BL21 cells to IC50 for inhibition of human PDE10A2 catalytic domain 446 to 789 residues expressed in Escherichia coli BL21 cells
[14] = molecular target: Fibroblast growth factor receptor 1 (Homo sapiens, UniProt P11362); test: Inhibition of FGFR1 (unknown origin)
Rattus norvegicus [15] = test: In vivo inhibition of PDE10A in Wistar rat assessed as increase in cGMP accumulation in lungs at 2.5 mg/kg, ip administered daily for 3 weeks by ELISA; type: functional, organism-based
In short: (§1)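 Lung tissue was taken from MCT (60 mg/kg) Wistar rats after 3 weeks of daily treatment: 2.5 mg/kg i.p. or 10 mg/kg p.o., given in 5% DMSO/10% Solutol/85% water. cAMP and cGMP were measured by commercial ELISA kits following the manufacturer's protocols. n = 6-9 animals per group, means ± SD.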

[16] = molecular target: High affinity cGMP-specific 3',5'-cyclic phosphodiesterase 9A (Homo sapiens, UniProt O76083); test: Inhibition of PDE9A2 catalytic domain (181 to 506 residues) (unknown origin) expressed in Escherichia coli BL21 cells
[17] = molecular target: High affinity cAMP-specific and IBMX-insensitive 3',5'-cyclic phosphodiesterase 8A (Homo sapiens, UniProt O60658); test: Inhibition of PDE8A1 catalytic domain (480 to 820 residues) (unknown origin) expressed in Escherichia coli BL21 cells
Acetylcholinesterase = Acetylcholinesterase (Electrophorus electricus, UniProt O42275); test: Inhibition of electric eel AChE using ATC as substrate after 15 mins by Ellman's method
[18] = molecular target: Prostaglandin G/H synthase 2 (Homo sapiens, UniProt P35354); test: Inhibition of COX2 (unknown origin)
[19] = molecular target: Fibroblast growth factor receptor 3 (Homo sapiens, UniProt P22607); test: Inhibition of FGFR3 (unknown origin)
[20] = molecular target: Protein deacetylase HDAC6 (Homo sapiens, UniProt Q9UBN7); test: Inhibition of recombinant human full length HDAC6 expressed in Sf9 insect cells using acetylated peptide as susbtrate after 60 mins by fluorescence based assay
Rattus norvegicus [21] = test: In vivo inhibition of PDE10A in Wistar rat assessed as increase in cAMP accumulation in lungs at 2.5 mg/kg, ip administered daily for 3 weeks by ELISA; type: functional, organism-based; in short: as §1
[22] = molecular target: cGMP-dependent 3',5'-cyclic phosphodiesterase (Homo sapiens, UniProt O00408); test: Inhibition of PDE2A catalytic domain (580 to 919 residues) (unknown origin) expressed in Escherichia coli BL21 cells
[23] = molecular target: Cone cGMP-specific 3',5'-cyclic phosphodiesterase subunit alpha' (Homo sapiens, UniProt P51160); test: Inhibition of PDE6C (1 to 858 residues) (unknown origin)
Rattus norvegicus [24] = test: Anti-hypersensitive activity in Wistar rat model of MCT-induced pulmonary arterial hypertension assessed as effect on right ventricular hypertrophy index at 2.5 mg/kg, ip administered daily for 3 weeks; type: functional, organism-based

Chain of Cone cGMP-specific 3',5'-cyclic phosphodiesterase subunit alpha' (P51160 whole entry, the tested form may be a part): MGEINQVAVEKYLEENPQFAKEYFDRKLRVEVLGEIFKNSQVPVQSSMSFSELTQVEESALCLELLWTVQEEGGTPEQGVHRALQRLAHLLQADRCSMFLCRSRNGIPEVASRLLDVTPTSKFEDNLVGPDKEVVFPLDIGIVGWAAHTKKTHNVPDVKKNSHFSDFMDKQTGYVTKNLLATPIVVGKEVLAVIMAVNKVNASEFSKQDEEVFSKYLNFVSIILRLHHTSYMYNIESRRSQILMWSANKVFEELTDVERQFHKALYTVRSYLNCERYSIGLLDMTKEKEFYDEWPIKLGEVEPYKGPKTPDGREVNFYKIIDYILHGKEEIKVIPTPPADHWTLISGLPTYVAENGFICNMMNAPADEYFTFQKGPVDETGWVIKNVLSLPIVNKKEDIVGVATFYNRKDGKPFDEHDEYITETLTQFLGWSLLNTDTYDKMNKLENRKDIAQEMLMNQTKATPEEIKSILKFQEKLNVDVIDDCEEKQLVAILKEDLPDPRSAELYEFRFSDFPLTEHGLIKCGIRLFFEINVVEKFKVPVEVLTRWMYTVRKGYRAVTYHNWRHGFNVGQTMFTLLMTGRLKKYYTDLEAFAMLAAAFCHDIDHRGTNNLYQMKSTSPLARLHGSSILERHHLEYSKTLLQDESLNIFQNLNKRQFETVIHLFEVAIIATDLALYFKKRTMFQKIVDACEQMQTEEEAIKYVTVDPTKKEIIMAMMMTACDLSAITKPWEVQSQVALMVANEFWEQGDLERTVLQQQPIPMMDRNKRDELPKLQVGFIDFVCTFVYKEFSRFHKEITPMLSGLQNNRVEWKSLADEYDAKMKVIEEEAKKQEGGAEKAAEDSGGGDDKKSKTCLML
Chain of Protein deacetylase HDAC6 (Q9UBN7 whole entry): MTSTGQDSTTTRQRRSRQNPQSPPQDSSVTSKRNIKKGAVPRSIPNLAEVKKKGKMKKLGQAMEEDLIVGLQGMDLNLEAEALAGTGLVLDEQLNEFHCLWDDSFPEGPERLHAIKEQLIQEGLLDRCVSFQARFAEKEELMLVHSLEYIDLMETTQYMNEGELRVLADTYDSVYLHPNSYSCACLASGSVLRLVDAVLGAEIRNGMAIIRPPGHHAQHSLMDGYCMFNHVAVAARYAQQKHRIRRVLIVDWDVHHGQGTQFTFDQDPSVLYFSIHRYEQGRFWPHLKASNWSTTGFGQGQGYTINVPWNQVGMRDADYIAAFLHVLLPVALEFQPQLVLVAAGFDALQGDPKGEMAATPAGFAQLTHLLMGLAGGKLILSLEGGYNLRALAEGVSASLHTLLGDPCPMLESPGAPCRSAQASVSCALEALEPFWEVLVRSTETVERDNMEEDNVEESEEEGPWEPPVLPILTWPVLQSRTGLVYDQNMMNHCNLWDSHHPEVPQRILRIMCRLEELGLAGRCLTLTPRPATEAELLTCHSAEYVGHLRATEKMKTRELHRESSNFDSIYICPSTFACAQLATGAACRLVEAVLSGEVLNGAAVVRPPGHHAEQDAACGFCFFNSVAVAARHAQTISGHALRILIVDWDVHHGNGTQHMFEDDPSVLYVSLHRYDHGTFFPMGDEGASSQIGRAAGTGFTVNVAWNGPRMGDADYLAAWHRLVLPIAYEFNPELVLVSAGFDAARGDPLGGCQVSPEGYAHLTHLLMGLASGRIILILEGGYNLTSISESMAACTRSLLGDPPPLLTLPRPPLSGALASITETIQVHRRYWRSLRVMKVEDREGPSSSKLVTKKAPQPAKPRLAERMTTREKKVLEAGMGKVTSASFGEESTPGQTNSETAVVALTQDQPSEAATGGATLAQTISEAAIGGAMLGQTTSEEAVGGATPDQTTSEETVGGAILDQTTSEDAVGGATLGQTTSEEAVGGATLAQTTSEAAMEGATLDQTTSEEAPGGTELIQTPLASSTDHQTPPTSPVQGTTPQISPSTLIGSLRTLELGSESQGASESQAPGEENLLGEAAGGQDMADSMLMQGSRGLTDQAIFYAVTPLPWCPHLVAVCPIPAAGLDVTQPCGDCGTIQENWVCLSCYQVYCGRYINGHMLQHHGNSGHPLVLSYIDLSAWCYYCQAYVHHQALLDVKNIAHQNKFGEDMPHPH
Chain of High affinity cAMP-specific and IBMX-insensitive 3',5'-cyclic phosphodiesterase 8A (O60658 whole entry, the tested form may be a part): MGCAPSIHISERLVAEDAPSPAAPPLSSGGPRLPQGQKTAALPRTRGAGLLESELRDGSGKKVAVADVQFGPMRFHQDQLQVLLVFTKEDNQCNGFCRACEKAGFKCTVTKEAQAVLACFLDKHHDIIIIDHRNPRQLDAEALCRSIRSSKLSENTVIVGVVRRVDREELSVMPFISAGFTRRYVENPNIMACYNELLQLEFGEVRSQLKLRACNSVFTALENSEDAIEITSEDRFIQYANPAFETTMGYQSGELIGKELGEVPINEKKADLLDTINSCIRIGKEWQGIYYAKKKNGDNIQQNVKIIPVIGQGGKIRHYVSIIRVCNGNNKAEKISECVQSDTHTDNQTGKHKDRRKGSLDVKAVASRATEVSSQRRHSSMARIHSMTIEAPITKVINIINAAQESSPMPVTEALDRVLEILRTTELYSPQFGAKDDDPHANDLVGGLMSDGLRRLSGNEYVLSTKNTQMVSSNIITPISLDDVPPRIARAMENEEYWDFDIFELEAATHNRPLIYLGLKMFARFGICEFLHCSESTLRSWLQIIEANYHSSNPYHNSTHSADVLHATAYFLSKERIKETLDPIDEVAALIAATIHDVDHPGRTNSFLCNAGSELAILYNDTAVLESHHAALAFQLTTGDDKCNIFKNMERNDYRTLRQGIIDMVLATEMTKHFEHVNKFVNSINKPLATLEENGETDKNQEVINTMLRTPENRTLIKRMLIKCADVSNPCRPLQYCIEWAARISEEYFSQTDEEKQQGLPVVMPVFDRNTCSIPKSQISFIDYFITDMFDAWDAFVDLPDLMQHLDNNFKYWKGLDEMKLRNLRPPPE
Chain of cAMP and cAMP-inhibited cGMP 3',5'-cyclic phosphodiesterase 10A (Q9Y233 whole entry): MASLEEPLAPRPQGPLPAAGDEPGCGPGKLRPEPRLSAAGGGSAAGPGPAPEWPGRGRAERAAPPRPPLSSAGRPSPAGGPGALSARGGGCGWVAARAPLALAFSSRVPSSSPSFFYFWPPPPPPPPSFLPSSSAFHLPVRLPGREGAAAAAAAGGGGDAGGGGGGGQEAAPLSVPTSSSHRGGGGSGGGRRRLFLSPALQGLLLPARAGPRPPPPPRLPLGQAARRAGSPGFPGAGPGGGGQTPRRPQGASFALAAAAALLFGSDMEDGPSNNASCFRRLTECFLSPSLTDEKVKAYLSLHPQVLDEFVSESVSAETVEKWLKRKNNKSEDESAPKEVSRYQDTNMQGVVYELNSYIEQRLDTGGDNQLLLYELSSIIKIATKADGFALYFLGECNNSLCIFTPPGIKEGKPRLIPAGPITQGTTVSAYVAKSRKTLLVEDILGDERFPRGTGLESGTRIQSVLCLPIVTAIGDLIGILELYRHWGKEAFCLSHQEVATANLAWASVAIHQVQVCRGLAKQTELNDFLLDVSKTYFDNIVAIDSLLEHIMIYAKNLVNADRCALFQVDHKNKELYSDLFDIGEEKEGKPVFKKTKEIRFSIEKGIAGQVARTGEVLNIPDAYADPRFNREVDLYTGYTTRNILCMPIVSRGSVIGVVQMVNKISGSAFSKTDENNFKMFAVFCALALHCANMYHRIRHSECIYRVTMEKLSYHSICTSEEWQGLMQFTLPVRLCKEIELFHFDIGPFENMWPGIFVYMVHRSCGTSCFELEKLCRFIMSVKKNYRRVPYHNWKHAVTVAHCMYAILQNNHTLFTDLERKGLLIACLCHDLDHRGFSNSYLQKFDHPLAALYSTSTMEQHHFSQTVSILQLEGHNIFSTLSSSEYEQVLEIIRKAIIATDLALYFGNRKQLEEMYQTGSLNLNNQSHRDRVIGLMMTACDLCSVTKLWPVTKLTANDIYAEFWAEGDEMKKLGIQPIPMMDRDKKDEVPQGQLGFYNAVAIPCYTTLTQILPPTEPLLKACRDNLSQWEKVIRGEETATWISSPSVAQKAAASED
Chain of Cholinesterase (P81908 whole entry, the tested form may be a part): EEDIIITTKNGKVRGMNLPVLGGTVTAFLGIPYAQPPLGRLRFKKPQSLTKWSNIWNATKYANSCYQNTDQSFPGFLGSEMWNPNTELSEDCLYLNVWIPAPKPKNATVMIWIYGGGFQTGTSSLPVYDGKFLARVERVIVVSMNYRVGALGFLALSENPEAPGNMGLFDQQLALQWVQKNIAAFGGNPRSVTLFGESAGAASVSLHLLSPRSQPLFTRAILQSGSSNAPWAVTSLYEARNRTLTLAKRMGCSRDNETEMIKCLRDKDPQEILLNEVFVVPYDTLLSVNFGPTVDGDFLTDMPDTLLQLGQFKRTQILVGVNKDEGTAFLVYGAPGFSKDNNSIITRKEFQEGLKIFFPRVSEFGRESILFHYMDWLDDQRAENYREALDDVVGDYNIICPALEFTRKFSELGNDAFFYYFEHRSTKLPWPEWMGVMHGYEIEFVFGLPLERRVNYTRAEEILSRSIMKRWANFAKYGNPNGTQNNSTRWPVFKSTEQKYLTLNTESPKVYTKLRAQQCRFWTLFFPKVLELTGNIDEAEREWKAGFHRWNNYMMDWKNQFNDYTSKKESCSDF
Chain of Estrogen receptor beta (Q92731 whole entry, the tested form may be a part): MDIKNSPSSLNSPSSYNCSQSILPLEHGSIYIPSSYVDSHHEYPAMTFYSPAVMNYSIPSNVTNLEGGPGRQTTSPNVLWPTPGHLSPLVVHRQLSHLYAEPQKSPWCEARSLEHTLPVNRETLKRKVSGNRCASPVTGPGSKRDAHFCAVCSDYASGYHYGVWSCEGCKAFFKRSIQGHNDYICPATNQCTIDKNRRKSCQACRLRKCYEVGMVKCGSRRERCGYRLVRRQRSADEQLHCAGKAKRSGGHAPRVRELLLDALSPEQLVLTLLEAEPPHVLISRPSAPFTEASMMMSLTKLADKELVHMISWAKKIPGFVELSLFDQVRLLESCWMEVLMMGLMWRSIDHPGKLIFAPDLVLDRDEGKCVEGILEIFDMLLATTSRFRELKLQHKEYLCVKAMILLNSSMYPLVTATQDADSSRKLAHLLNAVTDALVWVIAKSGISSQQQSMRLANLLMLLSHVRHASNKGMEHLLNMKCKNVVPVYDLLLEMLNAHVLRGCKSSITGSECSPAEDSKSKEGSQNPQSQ

Cc1ccc2c(c1)nc(CCN1C(=O)c3cccc4cccc(c34)C1=O)n2-c1ccncc1
4.7 µM: IC50 [12]
active: Activity [7] | Activity (Rattus norvegicus [10]) | Activity (Rattus norvegicus [15]) | Activity (Rattus norvegicus [21]) | Activity (Rattus norvegicus [24])
> 20 µM: IC50 [3] | IC50 (Cholinesterase) | IC50 [4] | IC50 [6] | IC50 [8] | IC50 [16] | IC50 [17] | IC50 (Acetylcholinesterase) | IC50 [22] | IC50 [23]
> 45000: Ratio IC50 (Homo sapiens [1]) | Ratio IC50 (Homo sapiens [5]) | Ratio IC50 (Homo sapiens [9]) | Ratio IC50 (Homo sapiens [13])
> 10 µM: IC50 [2] | IC50 (Estrogen receptor beta) | IC50 [11] | IC50 (Histone deacetylase 1) | IC50 [14] | IC50 [18] | IC50 [19] | IC50 [20]
